Measured values: ChEMBL document CHEMBL1140880, “Arylphthalazines as potent, and orally bioavailable inhibitors of VEGFR-2” (Bioorg Med Chem, 2009)
Values after ≈ are worked out from the molar mass of the structure shown.

Key:
[1] = target: T1, Vascular endothelial growth factor receptor 2 (Homo sapiens, UniProt P35968); conditions: HEK293
[2] = target: T1, Vascular endothelial growth factor receptor 2; assay: Inhibition of VEGFR2 by HTRF method
[3] = target: Vascular endothelial growth factor receptor 3 (Homo sapiens) (UniProt P35916); assay: Inhibition of VEGFR3 at 10 uM
Chain of Vascular endothelial growth factor receptor 3 (Homo sapiens) (P35916 whole entry): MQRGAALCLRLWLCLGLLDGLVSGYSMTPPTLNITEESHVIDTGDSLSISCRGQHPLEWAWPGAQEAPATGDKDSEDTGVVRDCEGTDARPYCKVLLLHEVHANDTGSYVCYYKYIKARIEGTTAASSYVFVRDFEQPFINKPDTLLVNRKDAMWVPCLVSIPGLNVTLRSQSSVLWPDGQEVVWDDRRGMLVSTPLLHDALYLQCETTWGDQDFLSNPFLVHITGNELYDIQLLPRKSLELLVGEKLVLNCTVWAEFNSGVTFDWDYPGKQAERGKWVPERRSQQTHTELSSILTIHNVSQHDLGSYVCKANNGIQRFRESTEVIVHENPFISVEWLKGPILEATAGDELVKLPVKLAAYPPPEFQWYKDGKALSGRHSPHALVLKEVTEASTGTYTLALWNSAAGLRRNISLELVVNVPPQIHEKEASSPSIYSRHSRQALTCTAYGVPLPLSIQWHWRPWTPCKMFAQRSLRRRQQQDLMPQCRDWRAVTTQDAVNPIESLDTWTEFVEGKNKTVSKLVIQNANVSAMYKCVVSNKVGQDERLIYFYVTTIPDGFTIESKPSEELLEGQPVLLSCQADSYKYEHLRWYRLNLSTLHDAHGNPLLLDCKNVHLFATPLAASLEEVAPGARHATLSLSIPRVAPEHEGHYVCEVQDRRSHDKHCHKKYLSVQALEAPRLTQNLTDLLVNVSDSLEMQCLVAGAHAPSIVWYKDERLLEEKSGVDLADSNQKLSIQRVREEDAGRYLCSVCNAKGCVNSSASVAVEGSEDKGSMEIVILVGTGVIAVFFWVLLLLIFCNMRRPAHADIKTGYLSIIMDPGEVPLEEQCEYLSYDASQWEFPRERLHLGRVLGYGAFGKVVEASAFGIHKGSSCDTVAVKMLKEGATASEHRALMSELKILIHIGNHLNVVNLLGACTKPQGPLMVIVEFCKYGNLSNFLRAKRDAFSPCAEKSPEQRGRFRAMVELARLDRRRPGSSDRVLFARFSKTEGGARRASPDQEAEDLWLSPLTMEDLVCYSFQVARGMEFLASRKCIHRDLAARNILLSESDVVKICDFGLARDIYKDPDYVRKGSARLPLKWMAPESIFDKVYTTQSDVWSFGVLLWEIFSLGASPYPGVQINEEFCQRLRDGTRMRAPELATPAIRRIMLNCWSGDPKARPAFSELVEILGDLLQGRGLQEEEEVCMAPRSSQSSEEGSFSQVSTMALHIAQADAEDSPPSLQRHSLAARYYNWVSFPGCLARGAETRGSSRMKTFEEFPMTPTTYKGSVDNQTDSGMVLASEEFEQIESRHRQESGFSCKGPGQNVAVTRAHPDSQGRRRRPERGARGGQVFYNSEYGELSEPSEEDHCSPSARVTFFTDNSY

[4] = target: Fibroblast growth factor receptor 1 (Homo sapiens) (UniProt P11362); assay: Inhibition of FGFR1 at 10 uM
Chain of Fibroblast growth factor receptor 1 (Homo sapiens) (P11362 22-822 limits assumed): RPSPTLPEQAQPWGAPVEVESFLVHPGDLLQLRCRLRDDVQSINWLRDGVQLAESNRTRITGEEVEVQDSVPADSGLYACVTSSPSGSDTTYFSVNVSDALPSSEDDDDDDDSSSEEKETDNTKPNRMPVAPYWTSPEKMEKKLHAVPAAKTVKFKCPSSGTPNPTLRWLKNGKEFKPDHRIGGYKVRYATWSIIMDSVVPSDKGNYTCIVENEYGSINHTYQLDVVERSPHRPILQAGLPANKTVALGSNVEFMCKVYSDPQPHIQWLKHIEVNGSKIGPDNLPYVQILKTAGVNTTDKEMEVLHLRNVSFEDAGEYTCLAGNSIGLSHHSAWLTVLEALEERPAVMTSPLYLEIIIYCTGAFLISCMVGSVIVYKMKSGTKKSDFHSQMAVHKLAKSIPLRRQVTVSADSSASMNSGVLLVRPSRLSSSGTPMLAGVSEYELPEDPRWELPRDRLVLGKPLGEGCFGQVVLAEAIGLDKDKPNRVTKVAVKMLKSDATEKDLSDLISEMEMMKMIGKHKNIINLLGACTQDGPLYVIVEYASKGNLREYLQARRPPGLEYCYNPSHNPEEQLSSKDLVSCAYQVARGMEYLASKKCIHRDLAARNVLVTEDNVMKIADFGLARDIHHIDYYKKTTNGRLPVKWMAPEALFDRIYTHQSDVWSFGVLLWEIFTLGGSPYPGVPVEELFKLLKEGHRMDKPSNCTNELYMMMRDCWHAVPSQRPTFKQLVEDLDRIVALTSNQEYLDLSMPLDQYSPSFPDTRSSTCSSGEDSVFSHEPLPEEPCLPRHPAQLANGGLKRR

[5] = target: Sodium-dependent dopamine transporter (Homo sapiens) (UniProt Q01959); assay: Inhibition of dopamine transporter at 10 uM
Chain of Sodium-dependent dopamine transporter (Homo sapiens) (Q01959 whole entry): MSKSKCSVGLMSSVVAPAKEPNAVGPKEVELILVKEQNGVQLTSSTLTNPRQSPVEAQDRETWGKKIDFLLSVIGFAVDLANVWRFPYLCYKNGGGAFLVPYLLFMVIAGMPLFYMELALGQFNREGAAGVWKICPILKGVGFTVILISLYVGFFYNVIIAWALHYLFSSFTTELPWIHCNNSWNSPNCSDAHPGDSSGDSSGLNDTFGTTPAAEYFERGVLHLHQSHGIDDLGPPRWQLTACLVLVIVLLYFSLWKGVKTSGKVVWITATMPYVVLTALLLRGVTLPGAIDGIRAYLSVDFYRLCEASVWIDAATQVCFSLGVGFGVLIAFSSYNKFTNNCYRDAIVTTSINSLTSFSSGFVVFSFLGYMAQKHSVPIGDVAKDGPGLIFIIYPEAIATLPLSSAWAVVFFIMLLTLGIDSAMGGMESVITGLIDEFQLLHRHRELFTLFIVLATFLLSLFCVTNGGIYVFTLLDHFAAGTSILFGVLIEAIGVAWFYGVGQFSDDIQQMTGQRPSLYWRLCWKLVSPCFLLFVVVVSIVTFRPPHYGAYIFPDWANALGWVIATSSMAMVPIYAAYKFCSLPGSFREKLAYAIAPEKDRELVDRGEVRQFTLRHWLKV

[6] = Inhibition of adenosine receptor at 10 uM
[7] = target: Histamine H2 receptor (Homo sapiens) (UniProt P25021); assay: Inhibition of histamine H2 receptor at 10 uM
Chain of Histamine H2 receptor (Homo sapiens) (P25021 whole entry): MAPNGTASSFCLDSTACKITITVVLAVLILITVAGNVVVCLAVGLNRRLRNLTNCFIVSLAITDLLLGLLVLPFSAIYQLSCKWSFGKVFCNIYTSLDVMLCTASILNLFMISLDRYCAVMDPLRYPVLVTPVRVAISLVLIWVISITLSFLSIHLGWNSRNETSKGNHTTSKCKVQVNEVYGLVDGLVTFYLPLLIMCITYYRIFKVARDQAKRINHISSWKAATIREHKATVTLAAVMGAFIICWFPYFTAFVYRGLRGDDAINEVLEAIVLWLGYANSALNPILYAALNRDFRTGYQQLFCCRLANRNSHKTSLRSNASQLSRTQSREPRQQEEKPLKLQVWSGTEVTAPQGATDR

[8] = target: Voltage-gated inwardly rectifying potassium channel KCNH2 (Homo sapiens, UniProt Q12809); assay: Inhibition of human ERG; conditions: read-out: ED50 (the source's name)
Chain of Voltage-gated inwardly rectifying potassium channel KCNH2 (Q12809 whole entry): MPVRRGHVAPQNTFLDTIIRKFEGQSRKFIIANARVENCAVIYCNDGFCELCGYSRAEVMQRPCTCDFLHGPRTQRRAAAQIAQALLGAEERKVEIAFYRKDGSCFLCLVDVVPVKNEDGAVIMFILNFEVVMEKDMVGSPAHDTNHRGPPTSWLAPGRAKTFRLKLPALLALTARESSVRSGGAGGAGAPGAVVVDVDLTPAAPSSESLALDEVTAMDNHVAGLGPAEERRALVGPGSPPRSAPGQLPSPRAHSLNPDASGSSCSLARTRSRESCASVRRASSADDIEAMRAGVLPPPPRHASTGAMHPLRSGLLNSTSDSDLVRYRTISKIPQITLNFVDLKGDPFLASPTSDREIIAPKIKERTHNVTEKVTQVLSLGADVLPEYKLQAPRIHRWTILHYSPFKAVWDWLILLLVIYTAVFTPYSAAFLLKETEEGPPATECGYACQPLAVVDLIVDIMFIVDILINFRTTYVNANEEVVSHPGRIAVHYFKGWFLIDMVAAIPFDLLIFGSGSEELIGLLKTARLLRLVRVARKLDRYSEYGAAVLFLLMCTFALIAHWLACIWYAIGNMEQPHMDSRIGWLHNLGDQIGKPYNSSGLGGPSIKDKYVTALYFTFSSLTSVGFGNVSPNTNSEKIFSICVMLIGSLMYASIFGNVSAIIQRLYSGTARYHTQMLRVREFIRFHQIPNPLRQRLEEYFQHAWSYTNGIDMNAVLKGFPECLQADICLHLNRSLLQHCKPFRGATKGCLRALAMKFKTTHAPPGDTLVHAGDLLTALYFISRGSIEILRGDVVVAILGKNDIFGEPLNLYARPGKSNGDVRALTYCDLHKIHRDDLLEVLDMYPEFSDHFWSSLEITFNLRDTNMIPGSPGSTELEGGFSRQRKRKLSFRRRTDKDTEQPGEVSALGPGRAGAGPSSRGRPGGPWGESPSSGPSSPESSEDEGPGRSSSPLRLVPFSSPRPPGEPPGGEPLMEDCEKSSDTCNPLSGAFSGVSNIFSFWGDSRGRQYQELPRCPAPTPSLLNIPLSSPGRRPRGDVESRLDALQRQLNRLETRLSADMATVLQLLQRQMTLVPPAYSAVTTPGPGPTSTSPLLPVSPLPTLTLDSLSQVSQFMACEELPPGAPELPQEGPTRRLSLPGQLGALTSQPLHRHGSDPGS

Cytochrome P450 3A4 = Cytochrome P450 3A4 (Homo sapiens, UniProt P08684); assay: Inhibition of CYP3A4; type: ADME
Chain of Cytochrome P450 3A4 (P08684 whole entry): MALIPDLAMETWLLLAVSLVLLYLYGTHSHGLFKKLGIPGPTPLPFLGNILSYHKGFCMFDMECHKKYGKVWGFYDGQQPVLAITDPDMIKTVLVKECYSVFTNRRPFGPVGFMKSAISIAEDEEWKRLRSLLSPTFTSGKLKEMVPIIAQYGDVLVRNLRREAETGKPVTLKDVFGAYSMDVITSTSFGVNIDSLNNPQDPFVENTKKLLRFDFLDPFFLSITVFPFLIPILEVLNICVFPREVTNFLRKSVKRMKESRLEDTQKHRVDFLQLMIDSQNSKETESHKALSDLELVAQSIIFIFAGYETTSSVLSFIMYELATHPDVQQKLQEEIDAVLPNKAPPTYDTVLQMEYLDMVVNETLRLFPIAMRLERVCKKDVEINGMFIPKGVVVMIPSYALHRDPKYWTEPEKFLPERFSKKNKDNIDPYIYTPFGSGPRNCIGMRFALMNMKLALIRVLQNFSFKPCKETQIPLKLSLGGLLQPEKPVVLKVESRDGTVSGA

[9] = Solubility in deionized water; type: physicochemical
HUVEC = assay: Inhibition of VEGF-stimulated HUVEC cell proliferation treated before 2 hrs of VEGF challenge assessed after 3 days by [3H]thymidine incorporation assay; type: functional; conditions: Homo sapiens, read-out: ED50 (the source's name)
How it was run: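 HUVEC seeded at 1 × 10^4 cells/well in EGM and allowed to adhere ≥4 h. Cells then quiesced 72 h in medium lacking EGF, VEGF and FGF with 1% FBS. Compound added for 2 h (0.1% DMSO), then stimulation with VEGF-165 (5 ng/well) for 3 days.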

[10] = Drug level in po dosed CD1 mouse administered as 5% phosal solution after 1 hr; type: ADME, organism-based; conditions: in vivo, read-out: Drug uptake
How it was run: (§1)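 Preliminary exposure study in female CD-1 mice dosed by oral route; vehicles included 5% phosal solution. Plasma analysed for compound at 1-h and 4-h timepoints.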

[11] = Drug level in po dosed CD1 mouse administered as 5% phosal solution after 4 hrs; type: ADME, organism-based; conditions: in vivo, read-out: Drug uptake
How it was run: as §1

[12] = Cmax in CD1 mouse at 30 mg/kg administered as 5% phosal solution after 24 hrs; type: ADME, organism-based; design: dose 30 mg/kg; conditions: in vivo
How it was run: (§2)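 Female CD-1 mice (n = 3) given 30 mg/kg orally in 5% phosal solution (dihydrochloride salt; target ca. 3 mg/mL, dosed at 10 mL/kg).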

[13] = AUC (0 to 24 hrs) in CD1 mouse at 30 mg/kg administered as 5% phosal solution; type: ADME, organism-based; design: time < 24 hr, dose 30 mg/kg; conditions: plasma
How it was run: as §2

Structure (SMILES): COc1ccc(Nc2nnc(-c3ccc(C(N)=O)cc3)c3ccccc23)cc1
- ED50 [1]: > 10000 nM

Structure (SMILES): CNS(=O)(=O)c1ccc(Nc2nnc(-c3ccc(C(N)=O)cc3)c3ccccc23)cc1
- IC50 [2]: > 10000 nM

Structure (SMILES): Clc1ccc(Nc2nnc(-c3cccc4cnccc34)c3ccccc23)cc1
- inhibition [3]: 33%
- inhibition [4]: 38%
- inhibition [5]: 77%
- inhibition [6]: 65%
- inhibition [7]: 54%
- IC50 [8]: 3000 nM
- Activity (Cytochrome P450 3A4): Not Active
- solubility [9]: 1000 µg/mL (≈ 2610 µM)
- EC50 (HUVEC): 210 nM
- concentration at 1 h [10]: 22.7 µM
- concentration at 4 h [11]: 18.8 µM
- Cmax [12]: 25.9 µM
- AUC(0-t) at 24 h [13]: 891 µM·h
- ED50 [1]: 10 nM

Structure (SMILES): COc1cc2c(Oc3ccc4[nH]c(C)cc4c3F)ncnc2cc1OCCCN1CCCC1 [CEDIRANIB]
- EC50 (HUVEC): 12 nM

Structure (SMILES): COc1cc2/c(=N/c3ccc(Br)cc3F)nc[nH]c2cc1OCC1CCN(C)CC1 [VANDETANIB]
- EC50 (HUVEC): 280 nM

Structure (SMILES): NC(=O)c1ccc(-c2nnc(Nc3ccc(Oc4ccccc4)cc3)c3ccccc23)cc1
- IC50 [2]: > 10000 nM

Structure (SMILES): CC(C)(C)c1ccc(Nc2nnc(-c3ccc(C(N)=O)cc3)c3ccccc23)cc1
- EC50 (HUVEC): 250 nM
